Data as given in ChEMBL document CHEMBL1926565, “Synthesis, antiproliferative activities and telomerase inhibition evaluation of novel asymmetrical 1,2-disubstituted amidoanthraquinone derivatives” (Eur J Med Chem, 2012).
Activity calls are given as the source filed them. The calls are words filed in the database; no cut-off is given here.

Columns and labels:
PC-3 = assay: Cytotoxicity against human PC3 cells after 48 hrs by SRB assay; assay type: functional, cell-based; details: PC-3, 48 h
Summary of the method: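 PC-3 cells grown in RPMI1640 with 10% FBS at 37 °C, 5% CO₂. Seeded in medium with 5% FBS; after 24 h, one plate fixed with 10% TCA as T₀. Compound or 0.1% DMSO vehicle added for 48 h, then TCA fixation and 0.4% SRB in 1% acetic acid. Dye solubilized in 10 mM Trizma base, absorbance read at 515 nm. IC50 is the concentration giving 50% reduction of the protein gain in controls.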

[1] = molecular target: Telomerase reverse transcriptase (Homo sapiens) (UniProt O14746); assay: Residual activity of human TERT in H1299 cells at 1 uM after 24 hrs by SEAP reporter gene assay
Telomerase reverse transcriptase (Homo sapiens), sequence (O14746 whole entry): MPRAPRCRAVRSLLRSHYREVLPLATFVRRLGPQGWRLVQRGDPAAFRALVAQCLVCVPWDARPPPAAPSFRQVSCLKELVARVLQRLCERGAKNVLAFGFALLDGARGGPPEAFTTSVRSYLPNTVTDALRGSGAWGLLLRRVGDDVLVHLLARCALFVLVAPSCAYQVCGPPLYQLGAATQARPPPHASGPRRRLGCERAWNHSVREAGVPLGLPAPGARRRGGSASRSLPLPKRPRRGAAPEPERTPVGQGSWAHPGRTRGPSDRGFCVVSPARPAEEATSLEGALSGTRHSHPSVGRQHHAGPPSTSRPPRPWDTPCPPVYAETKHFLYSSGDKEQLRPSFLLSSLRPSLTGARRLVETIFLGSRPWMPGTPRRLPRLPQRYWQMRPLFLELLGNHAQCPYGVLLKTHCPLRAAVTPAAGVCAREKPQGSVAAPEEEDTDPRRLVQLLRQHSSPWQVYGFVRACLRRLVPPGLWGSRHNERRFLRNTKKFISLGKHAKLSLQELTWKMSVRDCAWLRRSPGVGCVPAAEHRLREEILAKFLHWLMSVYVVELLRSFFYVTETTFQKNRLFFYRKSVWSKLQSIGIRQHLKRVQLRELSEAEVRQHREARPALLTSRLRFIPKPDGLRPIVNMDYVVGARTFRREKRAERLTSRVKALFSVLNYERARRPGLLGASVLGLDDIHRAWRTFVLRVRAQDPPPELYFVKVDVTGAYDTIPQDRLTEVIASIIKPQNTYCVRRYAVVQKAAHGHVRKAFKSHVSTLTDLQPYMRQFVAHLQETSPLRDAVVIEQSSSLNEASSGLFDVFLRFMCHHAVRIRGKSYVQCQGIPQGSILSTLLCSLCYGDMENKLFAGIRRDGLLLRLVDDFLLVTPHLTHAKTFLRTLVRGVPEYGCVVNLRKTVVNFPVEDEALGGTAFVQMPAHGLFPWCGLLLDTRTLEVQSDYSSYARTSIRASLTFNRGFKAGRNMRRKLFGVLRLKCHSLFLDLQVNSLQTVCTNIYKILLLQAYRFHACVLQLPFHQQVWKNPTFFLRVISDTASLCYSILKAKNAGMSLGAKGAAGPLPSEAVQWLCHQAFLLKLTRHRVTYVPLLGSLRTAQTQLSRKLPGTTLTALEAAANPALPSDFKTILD

[2] = Growth of human H1299 cells at 10 uM after 48 hrs by MTT assay; details: NCI-H1299, 48 h
[3] = molecular target: Telomerase reverse transcriptase (Homo sapiens) (UniProt O14746); assay: Inhibition of telomerase activity in human H1299 cell free extract at 10 uM by modified TRAP assay
Summary of the method: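 TRAP assay using total cell lysate from H1299 lung cancer cells as the telomerase source, with protein measured against BSA standards. Compounds tested at 10 µM. Controls were lysate without inhibitor (positive) and RNase A-treated extract without inhibitor (negative).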

[4] = Growth of human H1299 cells at 1 uM after 48 hrs by MTT assay; details: NCI-H1299, 48 h
[5] = Growth of human H1299 cells at 100 uM 48 hrs by MTT assay; details: NCI-H1299, 48 h
[6] = molecular target: Telomerase reverse transcriptase (Homo sapiens) (UniProt O14746); assay: Residual activity of human TERT in H1299 cells at 100 uM after 24 hrs by SEAP reporter gene assay
[7] = molecular target: Telomerase reverse transcriptase (Homo sapiens) (UniProt O14746); assay: Residual activity of human TERT in H1299 cells at 10 uM after 24 hrs by SEAP reporter gene assay

| SMILES | IC50 (PC-3) [µM] | residual activity [1] [%] | growth, % of control at 10 µM [2] [%] | inhibition [3] | growth, % of control at 1 µM [4] [%] | growth, % of control at 100 µM [5] [%] | residual activity [6] [%] | residual activity [7] [%] |
| --- | --- | --- | --- | --- | --- | --- | --- | --- |
| COc1cccc2c1C(=O)c1c(O)c3c(c(O)c1C2=O)C[C@@](O)(C(=O)CO)C[C@@H]3O[C@H]1C[C@H](N)[C@H](O)[C@H](C)O1 [DOXORUBICIN] | 0.25 |  |  |  |  |  |  |  |
| O=C(CCl)Nc1ccc2c(c1NC(=O)Cc1ccc(F)cc1)C(=O)c1ccccc1C2=O | > 20 | 93 | 7 | inactive | 88 | 6 | 1 | 8 |
| Nc1c(NC(=O)CCl)ccc2c1C(=O)c1ccccc1C2=O | 1.65 | 15 | 0 | inactive | 8 | 0 | 13 | 13 |
| Cc1ccc(C(=O)Nc2c(NC(=O)CN(C)CCc3ccccn3)ccc3c2C(=O)c2ccccc2C3=O)cc1 | 6.68 | 94 | 46 | inactive | 90 | 1 | 22 | 11 |
| Cc1cccc(C(=O)Nc2c(NC(=O)CCl)ccc3c2C(=O)c2ccccc2C3=O)c1 | 3.79 | 116 | 0 | inactive | 72 | 0 | 0 | 0 |
| Cc1ccc(C(=O)Nc2c(NC(=O)CN3CCSCC3)ccc3c2C(=O)c2ccccc2C3=O)cc1 | 19.1 | 88 | 69 | inactive | 85 | 20 | 12 | 72 |
| O=C(CCl)Nc1ccc2c(c1NC(=O)c1ccccc1C(F)(F)F)C(=O)c1ccccc1C2=O | 3.42 | 93 | 3 | inactive | 93 | 0 | 2 | 4 |
| O=C(CCl)Nc1ccc2c(c1NC(=O)c1cccs1)C(=O)c1ccccc1C2=O | 2.64 | 5 | 2 | inactive | 0 | 0 | 2 | 3 |
| Cc1ccccc1C(=O)Nc1c(NC(=O)CCl)ccc2c1C(=O)c1ccccc1C2=O | 3.67 | 98 | 0 | inactive | 73 | 0 | 0 | 0 |
| O=C(CCl)Nc1ccc2c(c1NC(=O)c1ccccc1F)C(=O)c1ccccc1C2=O | > 20 | 105 | 2 | inactive | 78 | 0 | 2 | 5 |
| O=C(CCl)Nc1ccc2c(c1NC(=O)c1ccccc1)C(=O)c1ccccc1C2=O | 0.95 | 96 | 83 | inactive | 101 | 5 | 15 | 94 |
| O=C(CCCCl)Nc1ccc2c(c1NC(=O)CCCCl)C(=O)c1ccccc1C2=O | 3.94 | 113 | 79 | inactive | 103 | 19 | 15 | 92 |
| O=C1c2c(O)ccc(O)c2C(=O)c2c(NCCNCCO)ccc(NCCNCCO)c21 [MITOXANTRONE] | 0.29 |  |  |  |  |  |  |  |
| Cc1ccc(C(=O)Nc2c(NC(=O)CN3CCOCC3)ccc3c2C(=O)c2ccccc2C3=O)cc1 | > 20 | 98 | 56 | inactive | 81 | 15 | 3 | 54 |
| Cc1cc(C(=O)Nc2c(NC(=O)CCl)ccc3c2C(=O)c2ccccc2C3=O)c(C)o1 | 4.31 | 81 | 2 | inactive | 96 | 0 | 0 | 2 |
| O=C(CCl)Nc1ccc2c(c1NC(=O)c1ccc(Cl)cc1)C(=O)c1ccccc1C2=O | > 20 | 98 | 5 | inactive | 92 | 4 | 4 | 6 |
| Cc1ccc(C(=O)Nc2c(NC(=O)CN3CCCCC3)ccc3c2C(=O)c2ccccc2C3=O)cc1 | > 20 | 85 | 70 | inactive | 86 | 10 | 8 | 70 |
| Cc1ccc(C(=O)Nc2c(NC(=O)CN3CCN(CCO)CC3)ccc3c2C(=O)c2ccccc2C3=O)cc1 | 2.07 | 76 | 44 | inactive | 71 | 0 | 0 | 8 |
| O=C(CCl)Nc1ccc2c(c1NC(=O)CCCCl)C(=O)c1ccccc1C2=O | 1.12 | 108 | 116 | inactive | 100 | 62 | 30 | 97 |
| O=C(CCl)Nc1ccc2c(c1NC(=O)c1cccc(Cl)c1)C(=O)c1ccccc1C2=O | 3.51 | 80 | 5 | inactive | 89 | 0 | 3 | 6 |
| O=C(CCl)Nc1ccc2c(c1NC(=O)c1ccno1)C(=O)c1ccccc1C2=O | 3.78 | 92 | 3 | inactive | 105 | 0 | 1 | 4 |
| O=C(CCl)Nc1ccc2c(c1NC(=O)c1ccccc1Cl)C(=O)c1ccccc1C2=O | 3.09 | 81 | 6 | inactive | 101 | 0 | 1 | 5 |
| O=C(CCCl)Nc1ccc2c(c1NC(=O)CCCl)C(=O)c1ccccc1C2=O | > 20 | 96 | 83 | inactive | 101 | 5 | 15 | 94 |
| Cc1ccc(C(=O)Nc2c(NC(=O)CN(C)C)ccc3c2C(=O)c2ccccc2C3=O)cc1 | 3.92 | 99 | 88 | inactive | 106 | 0 | 9 | 78 |
| Cc1ccc(C(=O)Nc2c(NC(=O)CN3CCN(c4ccccc4)CC3)ccc3c2C(=O)c2ccccc2C3=O)cc1 | > 20 | 93 | 76 | inactive | 80 | 23 | 15 | 88 |
| O=C(CCl)Nc1ccc2c(c1NC(=O)CCCl)C(=O)c1ccccc1C2=O | 1.23 | 113 | 79 | inactive | 103 | 19 | 15 | 92 |
| Cc1ccc(C(=O)Nc2c(NC(=O)CN(C)CC3OCCO3)ccc3c2C(=O)c2ccccc2C3=O)cc1 | 1.46 | 100 | 88 | inactive | 104 | 3 | 10 | 76 |
